This is an account of results in publication PMC9078949 (RSC Advances, 2018).

Where “and” joins values, the source holds several entries; their conditions need not be identical. Identical values can stand only once. Bounds are passed on as bounds.

A word on the AUC(0-inf): it is the area under the concentration-time curve extrapolated to infinity. The low end stands for less exposure, the high end for more exposure. For orientation: AUC(0-t) means exposure summed from dosing to a finite time, without extrapolation to infinity. Read a low AUC(0-t) as low exposure. What is called Cmax is the highest concentration seen after dosing. What is called MRT is a mean duration of stay, worked out from the concentration-time curve. As usually defined, the Tmax is the time at which the peak concentration occurs. The half-life is the time in which the quantity being followed falls by half. A high value points to slow loss.

Series [1] is described as follows: Oral pharmacokinetic study in rats. The format is in vivo. The following applies: SD, rat, plasma, 10 mg/kg. In a few lines: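 SD rats received test compound at 10 mg kg−1 by oral gavage in 2% DMSO + 98% (0.5% MC). Venous blood was sampled at 0, 0.25, 0.5, 1, 2, 4, 6, 8 and 24 h. Plasma was separated by centrifugation, stored at −20 °C and assayed by LC/MS. Cmax, Tmax, t1/2 and AUC were then calculated.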

The nature of series [2]: Plasma stability assay, human plasma. Type of series: in vitro ADME. The note with it: @45 min, 37 °C. In a few lines: (§1)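 Rat or human plasma was spiked with test article from a 100 μg mL−1 stock and incubated at 37 °C with gentle agitation. Aliquots taken at 0, 15 and 45 min were quenched in methanol containing 1 μg mL−1 internal standard, then centrifuged and analysed by LC/MS. Percent remaining relative to 0 min was based on the analyte/internal standard peak-area ratio.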

The test system of series [3] is CFPAC1 cells. Kind of series: Cell migration assay. The format is cell-based. The following applies: 10 μM, 24 h, 3 visual fields, control group 1221 ± 57 cells.
The nature of series [4]: Liver microsome stability assay, rat. Type of series: in vitro ADME. The note with it: @45 min, 37 °C, NADPH. In a few lines: (§2)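 Rat or human liver microsomes (1 mg mL−1) were mixed with NADPH (from a 50 mM stock) and pre-warmed for 5 min at 37 °C. Reactions were started with test article from a 100 μg mL−1 stock and kept at 37 °C. Samples at 0, 15 and 45 min were quenched in methanol containing 1 μg mL−1 internal standard, then centrifuged and analysed by LC/MS. Disappearance was derived from the analyte/internal standard peak-area ratio.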

A short description of series [5]: SIF stability assay. The note with it: @45 min, 37 °C, pH 7.4. The format is in vitro ADME. In a few lines: (§3)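 Two media were used. SIF: pancreatin 0.68 g per 100 mL of 50 mM potassium phosphate, pH 7.4. SGF: pepsin 3.2 g per 1000 mL of water with 2.0 g NaCl and 7.0 mL concentrated HCl, pH about 1.2. Test article was added from a 100 μg mL−1 stock and incubated at 37 °C with gentle agitation. Samples at 0, 15 and 45 min were quenched in methanol with 1 μg mL−1 internal standard and analysed by LC/MS. Percent remaining relative to 0 min used the peak-area ratio.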

Series [6] can be described thus: Liver microsome stability assay, human. The format is in vitro ADME. The following applies: @45 min, 37 °C, NADPH. In a few lines: as §2
A general note: Liver microsomes are a subcellular fraction often used to study metabolism.

Series [7] is described as follows: Plasma stability assay, rat plasma. The format is in vitro ADME. The note with it: @45 min, 37 °C. In a few lines: as §1
A short description of series [8]: SGF stability assay. The note with it: @45 min, 37 °C, pH about 1.2. The format is in vitro ADME. In a few lines:
as §3

The test system of series [9] is CFPAC1 cells. As to the kind of experiment: Wound healing assay. Type of series: cell-based. The note with it: Homo sapiens, CFPAC-1, 48 h, read-out: migration inhibitory rate. In a few lines:
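CFPAC1 cells were seeded at 5 × 10^5 per well in 6-well plates and grown to 90% confluence. The monolayer was scratched with a sterile pipette tip and rinsed three times with PBS. Cells were then exposed to 1‰ DMSO or 10 μM test compound. Wounds were photographed at 0, 24 and 48 h. Inhibition (%) = [1 − (0 h area − 24 h or 48 h area)/0 h area] × 100.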

Series [10] deals with T1, CXCR2 (Homo sapiens, UniProt P25025).
T1 sequence (P25025 1-360): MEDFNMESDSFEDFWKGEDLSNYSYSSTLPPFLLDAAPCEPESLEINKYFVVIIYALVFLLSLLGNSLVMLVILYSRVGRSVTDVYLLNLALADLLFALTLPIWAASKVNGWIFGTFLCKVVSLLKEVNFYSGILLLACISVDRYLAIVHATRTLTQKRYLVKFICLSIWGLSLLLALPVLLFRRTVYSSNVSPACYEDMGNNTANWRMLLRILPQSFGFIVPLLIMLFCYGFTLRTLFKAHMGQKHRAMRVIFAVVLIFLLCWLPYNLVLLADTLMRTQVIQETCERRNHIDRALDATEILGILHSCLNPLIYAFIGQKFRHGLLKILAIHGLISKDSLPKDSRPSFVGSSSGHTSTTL
Kind of series: CXCR2 antagonistic activity assay. Type of series: cell-based. In a few lines:
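HEK293 cells stably co-expressing Gα16 with either CXCR1 or CXCR2 were seeded and grown for 24 h. They were loaded with 2 μmol L−1 Fluo-4 AM in HBSS (pH 7.4, with BSA and 250 μmol L−1 sulfinpyrazone) for 45 min at 37 °C, and excess dye was removed. Test compound was added for 10 min at room temperature before IL-8 injection. Calcium signal was read at ex 485/em 525 nm. IC50 came from nonlinear regression of log concentration–response curves; each experiment was run ≥3 times.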

For series [11], the system named is CFPAC1 cells. Kind of series: Anti-proliferation assay. Type of series: cell-based. The note with it: 6.25, 12.5, 25, 50 and 100 μM; 72 h; MTT. Put shortly:
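CFPAC1 pancreatic cancer cells were seeded at 4000 cells per well and left to adhere for 24 h. They were then exposed for 72 h to medium alone or to test compound at 6.25, 12.5, 25, 50 or 100 μM. Viability was read by MTT. Growth inhibition (%) = [1 − (A/B)] × 100, where A is treated and B is untreated absorbance.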

In [1], `O=C(c1cccc(Nc2c(NC3C[C@@H]4CC[C@H]3C4)c(=O)c2=O)c1O)N1CCCC1` (stereo partly drawn) [2e, 3-(((1S,4R)-Bicyclo[2.2.1]heptan-2-yl)amino)-4-((2-hydroxy-3-(pyrrolidine-1-carbonyl)phenyl)amino)cyclobut-3-ene-1,2-dione] had an AUC(0-inf) of 8940 ± 3460 ng·h/mL, an AUC(0-t) of 8820 ± 3560 ng·h/mL, a Cmax of 2860 ± 94 ng/mL and an MRT of 3.43 ± 0.73 h. Besides, in series [1], the Tmax is 0.33 ± 0.14 h, the half-life is 2.58 ± 0.74 h and the k el was 7.92e-05 s⁻¹. Besides, in series [2], the “Remaining percentage, plasma stability, human” value was above 99%. The “number of cells traversed into the lower chamber of the Transwell” value in series [3] came to 727 ± 50 cells. The “Remaining percentage, liver microsome stability, rat” value in [4] is 84% and 84.2 ± 3.4%. Further, the “Remaining percentage, SIF” value in series [5] was 92.2 ± 2.0%. Moreover, the “Remaining percentage, liver microsome stability, human” value in [6] is 27% and 27.4 ± 4.3%. Also, in [7], the “Remaining percentage, plasma stability, rat” value is recorded as above 99%. For the same compound, the “Remaining percentage, SGF” value in [8] is above 99%. Further, the inhibition at 10 µM in series [9] amounted to 20.2%. In series [10], the “Ratio = CXCR1 IC50/CXCR2 IC50 (selectivity for CXCR2 over CXCR1)” value is recorded as 60.4. Moreover, in series [11], the “inhibitory effect on the CFPAC1 cell line (survival rate)” value is recorded as “no inhibitory effect”.
